In general, inhibition in vivo refers to the share of the control response that was lost under treatment. A word on the ED50: it is the dose that gives a 50% effect, or the effect in half of the subjects. Usually clearance stands for a measure of how efficiently the substance is removed, as volume per time. The term bioavailability denotes dose-corrected exposure relative to a reference, in per cent. What is called Cmax is the peak of the concentration-time curve. The term EC50 denotes the midpoint of the concentration-response curve. One may read the Tmax as the time from dosing to the highest level. Usually AUC stands for the area under the concentration-time curve, a measure of exposure. By AUC(0-t) is commonly meant exposure summed from dosing to a finite time, without extrapolation to infinity.

The results in this text go back to ChEMBL document CHEMBL4219124, “Alleviating CYP and hERG liabilities by structure optimization of dihydrofuran-fused tricyclic benzo[d]imidazole series - Potent, selective and orally efficacious microsomal prostaglandin E synthase-1 (mPGES-1) inhibitors: Part-2” (Bioorg Med Chem Lett, 2018).

The nature of series [1]: Ratio of drug uptake in brain to plasma of Dunkin-Hartley guinea pig LPS-induced hyperalgesia pain model at 100 mg/kg, po administered 2 hrs prior to LPS challenge measured 7 hrs post dose. The class given is ADME, organism-based, Cavia porcellus. The note with it: read-out: BPR. Summed up: (§1)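 Guinea pigs dosed orally at 10, 30 or 100 mg/kg 2 h before intraplantar LPS in the right hind paw; thermal hyperalgesia scored. Plasma (ng/mL) and brain (ng/g) levels taken 7 h post dose; brain/plasma ratio computed. Means of 6–9 animals per group, single experiment.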

Series [2] is described as follows: Ratio of plasma concentration in Dunkin-Hartley guinea pig LPS-induced hyperalgesia pain model to IC50 for mPGES1 in human whole blood. The note with it: in vivo. Format: ADME.
Series [3] in a line: Apparent volume of distribution in Beagle dog at 1 mg/kg, iv. The class given is ADME, organism-based, Canis lupus familiaris. The settings on record: in vivo, read-out: Vz. Summed up: (§2)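 Intravenous dose of 1 mg/kg; clearance and Vz derived from the i.v. arm. Rat (male Sprague-Dawley) vehicle 20% NMP + 20% ethanol + 60% PEG 200, mean ± SD (n = 3). Dog vehicle 20% NMP + 20% EtOH + 10% PG + 50% PEG 200:water (3:2). Monkey vehicle 10% NMP + 10% ethanol + 10% PEG + 70% PEG200:water (3:2).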

Series [4] has as its system Cavia porcellus. As to the kind of experiment: Analgesic activity in Dunkin-Hartley guinea pig hyperalgesia pain model assessed as inhibition of LPS-induced hyperalgesia at 10 mg/kg, po administered 2 hrs prior to LPS challenge measured after 4.5 hrs relative to control. The class given is functional. The procedure, abridged: (§3)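 Guinea pigs received compound orally, once daily, at 10, 30 or 100 mg/kg, 2 h before LPS was injected into the plantar surface of the right paw. Saline-injected animals served as the comparison for thermal hyperalgesia. Plasma and brain drug levels taken 7 h after dosing, mean of n = 6–9 per group, from a single experiment.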

Series [5] in a line: Protein binding in cynomolgus monkey plasma at 10 uM after 5 hrs by equilibrium dialysis based LC-MS/MS analysis. The class given is ADME, cell-free, Macaca fascicularis. The note with it: read-out: PPB (converted). The procedure, abridged:
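Equilibrium dialysis at 10 μM compound; result expressed as percent bound.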
In general terms: In equilibrium dialysis only unbound substance equilibrates across the membrane.

The subject of series [6] is Cavia porcellus. Briefly: Analgesic activity in Dunkin-Hartley guinea pig hyperalgesia pain model assessed as inhibition of LPS-induced hyperalgesia at 100 mg/kg, po administered 2 hrs prior to LPS challenge measured after 4.5 hrs relative to control. The class given is functional. The procedure, abridged: as §3
A short description of series [7]: Ratio of drug uptake in brain to plasma of Beagle dog at 10 mg/kg, po. The class given is ADME, organism-based, Canis lupus familiaris. The note with it: read-out: BPR.
The nature of series [8]: Ratio of drug uptake in brain to plasma of cynomolgus monkey at 10 mg/kg, po. Format: ADME, organism-based, Macaca fascicularis. The note with it: read-out: BPR.
Series [9] relates to Cavia porcellus. As to the kind of experiment: Analgesic activity in Dunkin-Hartley guinea pig hyperalgesia pain model assessed as inhibition of LPS-induced hyperalgesia administered orally 2 hrs prior to LPS challenge measured after 4.5 hrs. The class given is functional. The note with it: po. The procedure, abridged: as §3
Series [10] is described as follows: Clearance in Beagle dog at 1 mg/kg, iv. Format: ADME, organism-based, Canis lupus familiaris. The note with it: in vivo. Summed up:
as §2

Series [11] is described as follows: (§4) Oral bioavailability in Beagle dog at 10 mg/kg. Format: ADME, organism-based, Canis lupus familiaris. The settings on record: Beagle, in vivo. Summed up: (§5)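 Plasma PK after 1 mg/kg i.v. and 10 mg/kg p.o.; %F from both routes. Rat: male Sprague-Dawley, oral 0.5% methylcellulose suspension, i.v. 20% NMP/20% ethanol/60% PEG 200, n = 3. Dog oral: Tween 80 2.5 μL/mL + 0.5% MC suspension. Monkey oral: same Tween/MC suspension; i.v. 10% NMP/10% ethanol/10% PEG/70% PEG200-water premix.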

Series [12] in a line: Oral bioavailability in Sprague-Dawley rat at 10 mg/kg. The class given is ADME, organism-based. The note with it: in vivo. Summed up: as §5
Series [13] is described as follows: Ratio of drug uptake in brain to plasma of Dunkin-Hartley guinea pig at 10 mg/kg, po. The settings on record: for Kp: Dunkin-Hartley, brain/plasma, read-out: BPR. The class given is ADME, organism-based, Cavia porcellus.
Series [14] can be described thus: Cmax in Sprague-Dawley rat at 10 mg/kg, po. The class given is ADME, organism-based. On the set-up: dose 10 mg/kg, route oral. The settings on record: in vivo. The procedure, abridged:
(§6)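 Single oral dose of 10 mg/kg. Cmax and AUC0-24 taken from the oral arm. Rat: male Sprague-Dawley, dosed in 0.5% methylcellulose suspension, mean ± SD (n = 3). Guinea pig: 20% NMP + 0.5% MC suspension, mean ± SD (n = 3). Dog and cynomolgus monkey: 2.5 μL/mL Tween 80 + 0.5 (w/v) MC suspension.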

Series [15] concerns the target T1, Nuclear receptor subfamily 1 group I member 2 (Homo sapiens, UniProt O75469).
T1 sequence (O75469 whole entry): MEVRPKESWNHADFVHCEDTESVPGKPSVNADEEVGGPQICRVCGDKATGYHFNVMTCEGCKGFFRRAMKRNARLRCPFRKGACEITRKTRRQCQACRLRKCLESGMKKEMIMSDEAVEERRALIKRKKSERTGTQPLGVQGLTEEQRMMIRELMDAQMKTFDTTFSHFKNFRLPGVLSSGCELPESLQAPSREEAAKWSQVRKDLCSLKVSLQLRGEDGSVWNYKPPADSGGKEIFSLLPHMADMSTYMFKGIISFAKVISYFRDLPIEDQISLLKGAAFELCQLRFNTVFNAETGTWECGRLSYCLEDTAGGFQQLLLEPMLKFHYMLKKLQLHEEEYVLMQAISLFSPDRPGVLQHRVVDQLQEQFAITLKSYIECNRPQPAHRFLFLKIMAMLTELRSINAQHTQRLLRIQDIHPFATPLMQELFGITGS
Briefly: Activation of human PXR. The class given is ADME.

Series [16] in a line: Tmax in Sprague-Dawley rat at 10 mg/kg, po. The class given is ADME, organism-based. The settings on record: in vivo. The procedure, abridged: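 Tmax from oral 10 mg/kg dosing. Rat: male Sprague-Dawley, 0.5% MC suspension, n = 3. Guinea pig: 20% NMP + 0.5% MC suspension, n = 3. Dog and monkey: 2.5 μL/mL Tween 80 + 0.5% MC suspension.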
Series [17] relates to Cavia porcellus. Briefly: Analgesic activity in Dunkin-Hartley guinea pig MIA-induced osteoarthritic pain model assessed as reversal of incapacitance at 250 mg/kg, po administered on day 3 measured 6 to 7 hrs post dose relative to control. The class given is functional. Summed up: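 Day 0: monoiodoacetate injected into the right shoulder joint of guinea pigs; saline-injected animals as comparison. Day 3: compound given orally at 100, 250 or 500 mg/kg, and weight-bearing incapacitance on the injected forelimb measured. Plasma sampled at the PD time point, n = 6–8 per group, single experiment.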

Series [18] in a line: Ratio of drug uptake in brain to plasma of Dunkin-Hartley guinea pig LPS-induced hyperalgesia pain model at 30 mg/kg, po administered 2 hrs prior to LPS challenge measured 7 hrs post dose. The class given is ADME, organism-based, Cavia porcellus. The settings on record: read-out: BPR. Summed up: as §1
Series [19] relates to Cynomolgus monkey. Briefly: (§7) AUC (0 to 24 hrs) in cynomolgus monkey at 10 mg/kg, po. The note with it: in vivo, 24 h. Also on record: time < 24 hr, dose 10 mg/kg, route oral. Format: ADME, organism-based, Macaca fascicularis. The procedure, abridged: as §6
Series [20] can be described thus: AUC (0 to 24 hrs) in Beagle dog at 10 mg/kg, po. The note with it: Beagle, in vivo. Also on record: dose 10 mg/kg, time < 24 hr, route oral. The class given is ADME, organism-based, Canis lupus familiaris. Summed up:
as §6

The test system of series [21] is Cynomolgus monkey. As to the kind of experiment: (§8) Oral bioavailability in cynomolgus monkey at 10 mg/kg. Format: ADME, organism-based, Macaca fascicularis. The settings on record: in vivo. Summed up:
as §5

Series [22] in a line: Drug uptake in brain of Dunkin-Hartley guinea pig LPS-induced hyperalgesia pain model at 100 mg/kg, po administered 2 hrs prior to LPS challenge measured 7 hrs post dose. The class given is ADME, organism-based, Cavia porcellus. The note with it: read-out: Drug uptake. The procedure, abridged:
as §3

Series [23] can be described thus: Cmax in Dunkin-Hartley guinea pig at 10 mg/kg, po. The class given is ADME, organism-based, Cavia porcellus. The settings on record: in vivo. Also on record: dose 10 mg/kg, route oral. Summed up: as §6
Series [24] in a line: Clearance in cynomolgus monkey at 1 mg/kg, iv. The class given is ADME, organism-based, Macaca fascicularis. The note with it: in vivo. Summed up: as §2
Series [25] is described as follows: as §7. Format: ADME, organism-based, Macaca fascicularis. Also on record: time < 24 hr, dose 10 mg/kg, route oral. The settings on record: in vivo. The procedure, abridged: as §6
Series [26] is described as follows: as §8. The class given is ADME, organism-based, Macaca fascicularis. The note with it: in vivo. The procedure, abridged:
as §5

The next series deals with Canis familiaris. The description is as §4. The class given is ADME, organism-based, Canis lupus familiaris. The note with it: in vivo. The procedure, abridged:
as §5

On to `CC1(C)Cc2c(c(C(=O)Nc3ccc(F)c(C(F)(F)F)c3)cc3nc(Nc4c(F)cccc4Cl)[nH]c23)O1`, for which the Kp at 7 h in series [1] stood at 1.06; in series [18], 0.6. The Ratio in series [2] was found to be 5. In addition, the Vd in [3] was determined as 1.94 L/kg. The inhibition in vivo at 10 mg/kg in the series with Cavia porcellus [4] was found to be 20%. In addition, the fraction unbound at 5 h, 10 µM in series [5] was 0.0052. Moreover, the inhibition in vivo at 100 mg/kg with Cavia porcellus [6] was determined as 66%. The Kp in series [7] came to 0.72; in series [8], 0.32; in series [13], 0.44. The ED50 with Cavia porcellus [9] was 39.6 mg/kg. For the same molecule, the clearance in series [10] came to 1.61 mL/min/kg. Besides, the values for the bioavailability in [11] and in [12] were 15% and 91%, respectively. The Cmax in series [14] is 995 ng/mL; in series [23], 361 ng/mL. In series [15], the EC50 came to 2460 nM. For the same molecule, the Tmax in [16] is 2 h. Besides, the Activity in the series with Cavia porcellus [17] is recorded as 73%. Moreover, in the series on Cynomolgus monkey [19], the AUC is 9669 ng·h/mL. The molecule also returned an AUC(0-t) at 24 h in [20] of 8240 ng·h/mL. Further, the F with Cynomolgus monkey [21] is 44%. Also, the concentration at 7 h in series [22] was 1150 nM.
Regarding `Cc1cccc(Cl)c1Nc1nc2cc(C(=O)Nc3cc(C(F)(F)F)ccc3F)c3c(c2[nH]1)CC(C)(C)O3`, the Vd in series [3] was 9.17 L/kg. For the same molecule, the clearance in series [24] was 1.6 mL/min/kg; in series [10], 3.5 mL/min/kg. The Kp in [8] was 0.16. For the same molecule, the results for the bioavailability in [11], in series [12] and in series [26] were 40%, 14% and 11%, respectively. Moreover, the BPR result in series [13] (brain, BLD = below limit of detection) is “Bld”. Besides, the Cmax was determined as 210 ng/mL in [14] and 80 ng/mL in series [23]. Besides, the Tmax in [16] was 4 h. In addition, the results for the area under the curve AUC(0-t) at 24 h in series [25] and in series [20] were 7510 ng·h/mL and 12900 ng·h/mL, respectively.
`CC1(C)Cc2c(c(C(=O)Nc3ccc(C(F)(F)F)cn3)cc3nc(Nc4c(Cl)cccc4Cl)[nH]c23)O1`: the Vd in series [3] was found to be 5.4 L/kg. In [24], this molecule had a clearance of 8.5 mL/min/kg. In addition, the fraction unbound at 5 h, 10 µM in series [5] was 0.005. Moreover, the Kp was 0.32 in series [7], 0.37 in series [8] and 0.58 in [13]. The molecule further had a F in the series with Canis familiaris of 25%. Besides, the bioavailability was determined as 43% in [12] and 21% in [26]. Moreover, the Cmax in [14] was 344 ng/mL; in series [23], 91 ng/mL. In series [16], the Tmax turned out to be 4 h. This molecule registered an AUC(0-t) at 24 h in [25] of 3670 ng·h/mL.
